Results published in ChEMBL document CHEMBL1133727, “Structure-activity relationships in a series of bisquaternary bisphthalimidine derivatives modulating the muscarinic M(2)-receptor allosterically” (J Med Chem, 2000).

How the values were obtained:
[1] = Partition coefficient (logP); type: physicochemical; settings: octanol/water
[2] = target: T1, Muscarinic acetylcholine receptor M2 (Sus scrofa, UniProt P06199); experiment: Inhibition of [3H]- N-methyl-scopolamine ([3H]NMS) dissociation from porcine cardiac M2-receptors; settings: read-out: Log 1/EC50 (converted)
T1 sequence (P06199 whole entry): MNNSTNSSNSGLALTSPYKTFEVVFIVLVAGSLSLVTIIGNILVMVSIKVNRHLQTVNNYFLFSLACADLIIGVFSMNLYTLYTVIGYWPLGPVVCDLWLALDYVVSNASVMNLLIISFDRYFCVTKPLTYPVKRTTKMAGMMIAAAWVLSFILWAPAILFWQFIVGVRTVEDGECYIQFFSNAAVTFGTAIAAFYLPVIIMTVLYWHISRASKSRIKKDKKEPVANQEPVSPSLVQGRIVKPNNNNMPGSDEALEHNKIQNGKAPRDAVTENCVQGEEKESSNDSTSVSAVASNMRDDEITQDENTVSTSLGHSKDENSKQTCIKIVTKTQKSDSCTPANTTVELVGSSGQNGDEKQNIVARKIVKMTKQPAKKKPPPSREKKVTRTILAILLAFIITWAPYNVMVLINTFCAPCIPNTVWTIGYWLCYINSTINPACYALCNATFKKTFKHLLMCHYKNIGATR
Summary of the method: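 Porcine heart ventricular myocardium homogenate, stored at −80 °C. Membranes preincubated 30 min with [3H]NMS in 3 mM MgHPO4, 50 mM Tris, pH 7.3, 37 °C. Dissociation started with 1 µM atropine, with or without test compound. Bound ligand collected by filtration and counted by liquid scintillation. Monoexponential fit gave apparent k−1; EC50 for k−1 reduced to 50% of control, from four-parameter logistic fit.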

Row | Structure (SMILES) | logP [1] | EC50 [2]
1 | C[N+](C)(CCCCCC[N+](C)(C)CCCN1C(=O)c2ccccc2/C1=C/c1ccccc1)CCCN1C(=O)c2ccccc2/C1=C/c1ccccc1 | 2.96 | 85.1 nM
2 | C[N+](C)(CCCCCC[N+](C)(C)CCCN1C(=O)c2ccccc2C1Cc1ccccc1)CCCN1C(=O)c2ccccc2C1Cc1ccccc1 (centres undefined) | 3.65 | 1000 nM
3 | C[N+](C)(CCCCCC[N+](C)(C)CCCN1C(=O)c2ccccc2C1=O)CCCN1C(=O)c2ccccc2C1=O | 1.46 | 1410 nM
4 | C[N+](C)(CCCCCC[N+](C)(C)CCCN1Cc2ccccc2C1=O)CCCN1Cc2ccccc2C1=O | 1.55 | 2000 nM
5 | CC(C)SC1c2ccccc2C(=O)N1CCC[N+](C)(C)CCCCCC[N+](C)(C)CCCN1C(=O)c2ccccc2C1SC(C)C (centres undefined) | 2.92 | 1260 nM
6 | C[N+](C)(CCCCCC[N+](C)(C)CCCN1C(=O)c2ccccc2C1c1ccccc1)CCCN1C(=O)c2ccccc2C1c1ccccc1 (centres undefined) | 3.4 | 794 nM
7 | CCOC1c2ccccc2C(=O)N1CCC[N+](C)(C)CCCCCC[N+](C)(C)CCCN1C(=O)c2ccccc2C1OCC (centres undefined) | 2.07 | 2290 nM
8 | C[N+](C)(CCCCCC[N+](C)(C)CCCN1C(=O)c2ccccc2/C1=C\c1ccccc1)CCCN1C(=O)c2ccccc2/C1=C/c1ccccc1 | 2.96 | 66.1 nM
9 | CC(C)OC1c2ccccc2C(=O)N1CCC[N+](C)(C)CCCCCC[N+](C)(C)CCCN1C(=O)c2ccccc2C1OC(C)C (centres undefined) | 2.48 | 1580 nM
10 | C[N+](C)(CCCCCC[N+](C)(C)CCCN1C(=O)c2ccccc2C1O)CCCN1C(=O)c2ccccc2C1O (centres undefined) | 1.45 | 6030 nM
11 | C[N+](C)(CCCCCC[N+](C)(C)CCCN1C(=O)c2ccccc2/C1=C\c1ccccc1)CCCN1C(=O)c2ccccc2/C1=C\c1ccccc1 | 2.96 | 70.8 nM
12 | COC1c2ccccc2C(=O)N1CCC[N+](C)(C)CCCCCC[N+](C)(C)CCCN1C(=O)c2ccccc2C1OC (centres undefined) | 1.72 | 6760 nM
